Bioassay records from PubChem.
Compounds with a hit are over-represented: about 2.6% of the library has one in this group of screens.
NPY-Y1 antag = blocks the human neuropeptide Y Y1 receptor. P25929. HEK293-CNG Y1 cells, membrane potential fluorescence; NPY at EC95, then isoproterenol. inhibition, % at 3.6 µM. actives 1% (n = 200,000). AID 1040;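 active = inhibition above the campaign mean inhibition of all tested compounds plus 3 SD, cut at about 20% in these data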
Target sequence (P25929 whole entry, looked up): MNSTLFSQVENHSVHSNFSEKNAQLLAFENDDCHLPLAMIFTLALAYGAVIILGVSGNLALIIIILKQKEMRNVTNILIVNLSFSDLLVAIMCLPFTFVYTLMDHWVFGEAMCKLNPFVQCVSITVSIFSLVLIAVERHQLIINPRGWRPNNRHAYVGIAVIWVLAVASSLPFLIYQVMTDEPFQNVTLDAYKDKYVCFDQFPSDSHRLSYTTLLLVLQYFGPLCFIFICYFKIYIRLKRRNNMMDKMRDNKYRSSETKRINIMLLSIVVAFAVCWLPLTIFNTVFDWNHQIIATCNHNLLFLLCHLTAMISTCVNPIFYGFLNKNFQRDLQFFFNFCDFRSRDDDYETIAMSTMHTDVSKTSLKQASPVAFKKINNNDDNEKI
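Assay system: HEK293 Y1/CNG channel cell line; Doses: single compound dose of 3.6 µM, 0.4% DMSO; Timing: dye 3 h, compound 60 min room temperature, stimulation 45 min; Technique: Membrane-potential fluorescent dye readout; Measure: % inhibition of NPY effect.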
NPY-Y2 PAM-ag = potentiators or agonists of human neuropeptide Y receptor Y2; P49146; cells expressing NPY-Y2, potentiator/agonist read-out; activation, % at 3.6 µM; actives 0.45% (n = 220,000); AID 1359; in the data active = activation above about 27%;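 also: cells stimulated with NPY near EC25 plus isoproterenol at EC100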
Target sequence (P49146 whole entry, looked up): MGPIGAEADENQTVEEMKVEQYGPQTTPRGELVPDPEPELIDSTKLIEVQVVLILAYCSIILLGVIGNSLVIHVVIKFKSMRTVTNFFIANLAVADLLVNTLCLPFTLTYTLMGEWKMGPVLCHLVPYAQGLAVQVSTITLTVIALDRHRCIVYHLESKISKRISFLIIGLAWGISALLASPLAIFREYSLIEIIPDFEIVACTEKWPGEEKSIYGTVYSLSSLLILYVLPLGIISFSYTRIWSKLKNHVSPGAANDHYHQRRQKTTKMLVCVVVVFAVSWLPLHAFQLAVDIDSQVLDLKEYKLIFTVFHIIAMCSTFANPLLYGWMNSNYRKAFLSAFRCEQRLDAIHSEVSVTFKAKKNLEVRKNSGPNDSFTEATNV
bCat nuc transl = modulators of beta-catenin nuclear translocation; HeLa beta-catenin nuclear translocation, immunofluorescence imaging; nuclear translocation activity, % at 5 µM; actives 0.3% (n = 190,000);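 active = nuclear translocation activity above 50% at 5 µM, with a well cell count of 50 or more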;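 also: per-cell ratio of nuclear to cytoplasmic median beta-catenin stain intensity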
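assay system = human HeLa cells, endogenous beta-catenin | times = compound treatment 24 h, 37°C, 5% CO2 | detection = Anti-beta-catenin immunofluorescence on PFA-fixed, Triton-permeabilized cells, DAPI nuclei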
MT stabilize HCS = microtubule stabilizers in HeLa cells; HeLa tubulin immunostaining HCS, 24 h; share of cells brighter than vehicle mean+2SD; % tubulin-high responders, % at 10 µM; actives 0.83% (n = 200,000); AID 2205;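 active = plate Z-score above 3 for both tubulin-high and condensed-nucleus cell shares, with cell loss under 80%, at 10 µM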;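 also: anti alpha tubulin signal scored within the nucleus-defined area of each cell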
NPY-Y2 antag = blocks the human neuropeptide Y Y2 receptor. P49146. NPY-Y2 expressing cells, antagonist mode. inhibition, % at 2.7 µM. actives 0.99% (n = 140,000). AID 793; in the data active = inhibition above about 17%
NPY-Y1 PAM-ag = human NPY-Y1 potentiation or agonism, primary screen | AID 1304 | activation, % at 3.6 µM | NPY-Y1 expressing cells, potentiator/agonist activation | actives 0.37% (n = 220,000); in the data active = activation above about 33%, passing the limit was not always enough;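 also: cells stimulated with NPY at EC10 then isoproterenol at EC100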
NPY1 antag ctr = antagonizes human NPY-Y1, counter-screen to NPY-Y2 antagonists | actives 19% (n = 710) | inhibition, % at 3.6 µM | shares compounds with NPY-Y2 antag | cell-based NPY-Y1 antagonism counterscreen; in the data active = inhibition above about 20%;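 also: cells challenged with NPY then isoproterenol with cAMP sensed through a CNG channel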
NPY-Y2 ant conf = human NPY-Y2 antagonism, confirmation; shares compounds with NPY-Y2 antag; HEK293 NPY-Y2 CNG channel, membrane potential fluorescence; inhibition, % at 2.8 µM; actives 32% (n = 710);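 active = mean inhibition of triplicate wells above the hit cutoff set in the primary screen, cut at about 17% in these data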
NPY-Y1 ant conf = human NPY-Y1 antagonism, confirmation; shares compounds with NPY-Y1 antag; inhibition, % at 3.6 µM; HEK293-CNG NPY-Y1, membrane potential fluorescence, cAMP; NPY challenge against isoproterenol-raised cAMP; AID 1254; actives 21% (n = 1,200); in the data active = inhibition above about 20%
NPY-Y2 antag ct = antagonizes human NPY-Y2, counter-screen to NPY-Y1 antagonists; shares compounds with NPY-Y1 antag; HEK293 NPY-Y2 CNG membrane potential fluorescence, antagonism; cells given NPY, then isoproterenol; inhibition, % at 3.6 µM; actives 28% (n = 1,200); AID 1255; in the data active = inhibition above about 17%
NPY-Y1 pot conf = human NPY-Y1 potentiation or agonism, confirmation; shares compounds with NPY-Y1 PAM-ag; cell-based NPY-Y1 potentiator/agonist assay; activation, % at 3.6 µM; actives 20% (n = 280); in the data active = activation above about 45%;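 also: cells challenged with NPY at its EC10 plus isoproterenol stimulus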
NPY-Y2 counter = NPY-Y2 potentiation or agonism as NPY-Y1 counter-screen; activation, % at 3.6 µM; shares compounds with NPY-Y1 PAM-ag; actives 20% (n = 280); HEK293-CNG cells, membrane-potential fluorescence (FLIPR), 1536-well; AID 1649
NPY-Y1 agonist = human NPY-Y1 agonism as potentiator counter-screen. shares compounds with NPY-Y1 PAM-ag. HEK293 Y1-CNGC, membrane potential fluorescence, agonist mode. activation, % at 3.6 µM. actives 50% (n = 280);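 active = percent activation above the mean of DMSO-only control wells plus 3 SD of those wells, cut at about 18% in these data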;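 also: cells challenged with isoproterenol plus Ro 20-1724 with no NPY in test wells; Y1 agonism lowers isoproterenol-driven cAMP and reduces probe fluorescence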
NPY-Y2 ag = human NPY-Y2 agonism as NPY-Y1 counter-screen; shares compounds with NPY-Y1 PAM-ag; HEK293 Y2-CNGC, membrane potential fluorescence, agonist mode; activation, % at 3.6 µM; actives 67% (n = 280);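 active = activation above the solvent-only control wells' mean plus 3 SD, cut at about 11% in these data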;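 also: agonism lowers cAMP so well fluorescence drops in active wells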
CNGC counter = blocks cyclic nucleotide gated channel in NPY-Y1 counter-screen; AID 1704; shares compounds with NPY-Y1 PAM-ag; HEK293-CNG parental, isoproterenol cAMP, membrane potential fluorescence; inhibition, % at 3.6 µM; actives 42% (n = 280);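 active = inhibition above the mean of stimulated solvent-only control wells plus 3 SD, cut at about 22% in these data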
NPY-Y2 confirm = human NPY-Y2 potentiation or agonism, confirmation. shares compounds with NPY-Y2 PAM-ag. cell-based NPY-Y2 potentiator/agonist assay. activation, % at 3.6 µM. actives 20% (n = 450). AID 1539
NPY-Y1 potentiator = counter-screen for NPY-Y2 potentiators or agonists: NPY-Y1 potentiators or agonists | shares compounds with NPY-Y2 PAM-ag | Y1 HEK293-CNG cells, membrane potential fluorescence | activation, % at 3.6 µM | actives 20% (n = 450) | AID 1651; in the data active = activation above about 45%;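 also: cells stimulated with submaximal NPY then isoproterenol with phosphodiesterase inhibitor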
NPY-Y1 ag 2 = counter-screen for NPY-Y2 potentiators: agonists of human NPY-Y1. shares compounds with NPY-Y2 PAM-ag. HEK293 Y1-CNGC, membrane potential fluorescence, agonism. activation, % at 3.6 µM. actives 37% (n = 450);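 active = activation above the mean of DMSO-only control wells plus 3 SD, cut at about 18% in these data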;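 also: cells stimulated with 1 µM isoproterenol plus the PDE inhibitor Ro 20-1724; Y1 agonists lower the membrane potential dye signal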
CNGC inh = counter-screen for NPY-Y2 potentiators: inhibitors of CNG channel activity; shares compounds with NPY-Y2 PAM-ag; HEK293-CNG parental, isoproterenol cAMP, membrane potential fluorescence; inhibition, % at 3.6 µM; actives 32% (n = 450);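 active = inhibition above the control-well mean plus 3 SD of those wells, cut at about 22% in these data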
Y2 agonist ctr = NPY-Y2 agonism, counter-screen for Y2 potentiators; shares compounds with NPY-Y2 PAM-ag; HEK293 Y2/CNGC cells, membrane potential fluorescence, agonist mode; activation, % at 3.6 µM; actives 56% (n = 450); AID 1710;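 active = activation above the mean of solvent-only control wells plus 3 SD, cut at about 10% in these data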;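 also: cells stimulated by isoproterenol with no NPY added so direct agonism is tested; agonism lowers probe fluorescence through less cAMP and CNG channel opening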
A number is an active result; - = inactive; . = not tested or not shown. Rule as the data show it, unless noted: active = activation above about 33%; inactive = the rest.

SMILES | NPY-Y1 antag | NPY-Y2 PAM-ag | bCat nuc transl | MT stabilize HCS | NPY-Y2 antag | NPY-Y1 PAM-ag | NPY-Y1 ant conf | NPY-Y2 antag ct | others
CN1CCN(c2cccc3c2C(=O)c2ccccc2C3=O)CC1 | - | 33.3 | - | - | - | - | . | . | NPY-Y2 confirm=-;NPY-Y1 potentiator=-;NPY-Y1 ag 2=17.8;CNGC inh=24.2;Y2 agonist ctr=32.7
O=C(Nc1ccncc1)c1cccn(Cc2ccccc2)c1=O | - | 34.3 | - | - | . | - | . | . | NPY-Y2 confirm=-;NPY-Y1 potentiator=-;NPY-Y1 ag 2=-;CNGC inh=-;Y2 agonist ctr=-
O=c1c2ccccc2[se]n1-c1ccccc1 | - | - | - | - | - | - | . | .
COP(=O)(CC(=O)O)c1ccccc1 (configuration not stated) | - | - | - | - | - | - | . | .
CN1CCN(c2ccccc2N)CC1 | - | - | - | - | - | - | . | .
O=C(N=Nc1c(O)[nH]c(=O)[nH]c1=O)C1COc2cc3ccccc3cc2O1 (configuration not stated) | 25.3 | - | - | - | . | - | - | -
Oc1ccc2c3c1O[C@H]1c4[nH]c5ccccc5c4C[C@@]4(O)C(C2)N(CC2CC2)CC[C@]314 | - | - | - | . | . | - | . | .
CCN(CC)P(=O)(Oc1ccccc1)Oc1ccccc1 | . | - | - | . | . | - | . | .
Cc1cc([N+](=O)[O-])c2ccccc2[n+]1[O-] | . | - | - | . | . | - | . | .
CNCC(O)c1cccc(OC(=O)c2ccccc2C)c1 (configuration not stated) | 22.4 | - | - | - | - | - | - | -
COC(=O)[C@@H]1C[C@@]1(C)[C@@H](NP(=O)(c1ccccc1)c1ccccc1)c1ccccc1 | 30.5 | - | - | - | - | - | - | -
O=C1NC(=S)N(c2ccc(Cl)cc2)C(=O)/C1=C/N1CCN(C(=O)c2ccco2)CC1 | - | - | - | - | - | - | . | .
CCNC(=O)[C@H]1O[C@@H](n2cnc3c(N)ncnc32)[C@H](O)[C@@H]1O | 145.1 | - | - | . | . | - | 118.3 | 104.9
Cc1cccc(OP(=O)(NCc2ccccc2)Oc2cccc(C)c2)c1 | - | - | - | - | 19.1 | - | . | . | NPY1 antag ctr=-;NPY-Y2 ant conf=-
Cc1ccc(CNCCc2ccccc2F)cc1 | - | - | - | - | - | - | . | .
CCC(=NCc1ccc(F)cc1)c1c(O)n(C)c(=O)n(C)c1=O | - | - | - | - | - | 37.3 | . | . | NPY-Y1 pot conf=-;NPY-Y2 counter=-;NPY-Y1 agonist=-;NPY-Y2 ag=-;CNGC counter=-
O=c1[nH]c(=O)n(CCc2ccccc2)c(O)c1C=NC1CC1 | . | 73.2 | - | . | . | - | . | . | NPY-Y2 confirm=-;NPY-Y1 potentiator=-;NPY-Y1 ag 2=-;CNGC inh=-;Y2 agonist ctr=-
Cc1ccc2c(c1)C1CN(C)CCC1N2C(=O)c1cccnc1Cl (configuration not stated) | . | - | - | . | . | - | . | .
COc1cccc(C(=O)N2CCC3(CC2)OCCO3)c1 | . | - | - | . | . | - | . | .
Cc1ccc2c(c1)C1CN(C)CCC1N2C(=O)c1cn(-c2ccccc2)nc1-c1ccccc1 (configuration not stated) | 69.8 | - | - | - | . | - | - | 24.9
O=C(c1ccco1)c1cn(Cc2ccc(Cl)cc2)c2ccccc12 | 32.7 | - | . | 5.6 | - | - | 20.4 | -
C=CCNC(=S)Nc1ccc(OC(=O)Nc2ccc(Cl)c(Cl)c2)cc1 | . | 83.5 | - | . | . | - | . | . | NPY-Y2 confirm=-;NPY-Y1 potentiator=-;NPY-Y1 ag 2=-;CNGC inh=-;Y2 agonist ctr=-
CN1C[C@H](CNC(=O)OCc2ccccc2)C[C@@H]2c3cccc4c3c(cn4C)C[C@H]21 | - | - | - | - | 18.1 | - | . | . | NPY1 antag ctr=-;NPY-Y2 ant conf=-
COC(=O)C1C=C2c3cccc4[nH]cc(c34)CC2N(C)C1 (configuration not stated) | . | - | - | . | . | - | . | .
